A short description of data set [1]: Selectivity index, ratio of CC50 for human HepG2.2.15 cells to IC50 for HBV infected in human HepG2.2.15 cells assessed as inhibition of viral surface antigen production. It counts as functional. The procedure, abridged:
(§1)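 Selectivity index was calculated as CC50 (HepG 2.2.15 cytotoxicity) divided by IC50 for the given marker (HBV DNA replication, HBeAg or HBsAg), all measured in HepG 2.2.15 cells.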

Data set [2] is described as follows: Selectivity index, ratio of CC50 for human HepG2.2.15 cells to IC50 for HBV infected in human HepG2.2.15 cells assessed as inhibition of viral DNA replication. It counts as functional. The procedure, abridged: as §1
Data set [3] is described as follows: Selectivity index, ratio of CC50 for human HepG2.2.15 cells to IC50 for HBV infected in human HepG2.2.15 cells assessed as inhibition of viral e antigen production. In kind it is functional. In a few lines:
as §1

A short description of data set [4]: Cytotoxicity against human HepG2.2.15 cells. In kind it is cell-based, HepG2 2.2.15. In a few lines:
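Cytotoxicity was tested in HepG 2.2.15 cells alongside the anti-HBV assay. CC50 was taken as the compound concentration required to destroy 50% of the cells.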

For data set [5], the system named is Hepatitis B virus. The data set can be described thus: Antiviral activity against HBV infected in human HepG2.2.15 cells assessed as inhibition of viral DNA replication. In kind it is functional, organism-based. To be noted: HepG2 2.2.15. In a few lines:
(§2)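 Assayed in HBV-producing HepG 2.2.15 cells, with tenofovir as positive control. HBsAg, HBeAg and HBV DNA replication were each measured, and IC50 was taken as the compound concentration giving 50% inhibition of the given marker.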

Data set [6] concerns Hepatitis B virus. The data set can be described thus: Antiviral activity against HBV infected in human HepG2.2.15 cells assessed as inhibition of viral e antigen production. It counts as functional, organism-based. To be noted: HepG2 2.2.15. The procedure, abridged: as §2
The test system of data set [7] is Hepatitis B virus. The data set can be described thus: Antiviral activity against HBV infected in human HepG2.2.15 cells assessed as inhibition of viral surface antigen production. In kind it is functional, organism-based. To be noted: HepG2 2.2.15. In a few lines: as §2

pIC50: −log10 of the molar value.

One may read the CC50 as the concentration at which the toxic effect on the cells reaches its halfway point. For orientation: pIC50 means −log10 of the IC50, conventionally taken in molar units.

Regarding `CC(=O)O[C@H]1C[C@@H]2C(=CC[C@@H]3[C@@]2(C)C(=O)C[C@]2(C)[C@@H]([C@@](C)(O)C(=O)CCC(C)(C)OC(C)=O)[C@H](O)C[C@@]32C)C(C)(C)[C@@H]1OC(C)=O`, the “Ratio CC50/IC50” value amounted to 24.3 in data set [1], 55.6 in data set [2] and 11.7 in data set [3]. In data set [4], this molecule registered a 50% cytotoxic concentration (CC50) of 546 µM. The pIC50 was 5.01 with Hepatitis B virus [5], 4.33 with Hepatitis B virus [6] and 4.65 in the data set with Hepatitis B virus [7].

Regarding `CC(=O)O[C@@H]1[C@@H](O)C[C@@H]2C(=CC[C@@H]3[C@@]2(C)C(=O)C[C@]2(C)[C@@H]([C@@](C)(O)C(=O)CCC(C)(C)OC(C)=O)[C@H](O)C[C@@]32C)C1(C)C`, the figures for the “Ratio CC50/IC50” value in data set [1], in data set [2] and in data set [3] were 1.3, 89.7 and under 1, respectively. Further, the CC50 in data set [4] was 254 µM. Besides, the pIC50 is 5.55 in the data set with Hepatitis B virus [5], under 3.60 with Hepatitis B virus [6] and 3.72 in the data set with Hepatitis B virus [7].

Regarding `CC(C)(O)CCC(=O)[C@](C)(O)[C@H]1[C@H](O)C[C@@]2(C)[C@@H]3CC=C4[C@@H](C[C@H](O)[C@@H](O)C4(C)C)[C@]3(C)C(=O)C[C@]12C`, the “Ratio CC50/IC50” value in data set [1] is given as under 1; in data set [2] it was 1.9; in data set [3], under 1. In data set [4], this molecule came in with a CC50 of 60.6 µM. Moreover, the pIC50 was 4.50 with Hepatitis B virus [5], under 4.22 in the data set on Hepatitis B virus [6] and under 4.22 in the data set with Hepatitis B virus [7].

`CCCC(=O)O[C@@H]1[C@@H](O)C[C@@H]2C(=CC[C@@H]3[C@@]2(C)C(=O)C[C@]2(C)[C@@H]([C@@](C)(O)C(=O)CCC(C)(C)OC(C)=O)[C@H](O)C[C@@]32C)C1(C)C`: the “Ratio CC50/IC50” value was under 1 in data set [1], 1.3 in data set [2] and under 1 in data set [3]. In data set [4], this molecule registered a CC50 of 6.3 µM. The values for the pIC50 in the data set on Hepatitis B virus [5], in the data set with Hepatitis B virus [6] and in the data set on Hepatitis B virus [7] were 5.33, under 5.20 and under 5.20, respectively.

In the case of `CCCC(=O)O[C@H]1C[C@@H]2C(=CC[C@@H]3[C@@]2(C)C(=O)C[C@]2(C)[C@@H]([C@@](C)(O)C(=O)CCC(C)(C)OC(C)=O)[C@H](O)C[C@@]32C)C(C)(C)[C@@H]1O`, the figures for the “Ratio CC50/IC50” value in data set [1], in data set [2] and in data set [3] were under 1, 2 and under 1, respectively. Besides, the CC50 in data set [4] worked out at 12.4 µM. Also, the pIC50 is 5.21 in the data set with Hepatitis B virus [5], under 4.91 in the data set on Hepatitis B virus [6] and under 4.91 in the data set on Hepatitis B virus [7].

Turning to `CCC(=O)O[C@@H]1[C@@H](O)C[C@@H]2C(=CC[C@@H]3[C@@]2(C)C(=O)C[C@]2(C)[C@@H]([C@@](C)(O)C(=O)CCC(C)(C)OC(C)=O)[C@H](O)C[C@@]32C)C1(C)C`, the figures for the “Ratio CC50/IC50” value in data set [1], in data set [2] and in data set [3] were 5.5, 31.9 and 5.9, respectively. Half-maximal cytotoxicity in data set [4] (CC50) was put at 100 µM. For the same molecule, the values for the negative logarithm of the IC50 (pIC50) in the data set with Hepatitis B virus [5], in the data set on Hepatitis B virus [6] and in the data set on Hepatitis B virus [7] were 5.51, 4.77 and 4.74, respectively.
